Assay results reported in ChEMBL document CHEMBL1125652, “Kynurenic acid derivatives. Structure-activity relationships for excitatory amino acid antagonism and identification of potent and selective antagonists at the glycine site on the N-methyl-D-aspartate receptor” (J Med Chem, 1991).
Calls of active or inactive are those of the source. No cut-off for these calls is given here.

Experiments:
[1] = target: T1, Glutamate NMDA receptor (Rattus norvegicus) (UniProt P35439+Q00959+Q00960+Q00961+Q62645+Q8VHN2+Q9R1M7); test: Apparent dissociation constant of [3H]glycine from N-methyl-D-aspartate glutamate receptor in rat cortical slice preparation expressed as log values.
Method in brief: (§1)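 Rat cortical slice preparation; test compound antagonism of depolarizations evoked by agonists N-methyl-D-aspartic acid, quisqualic acid or kainic acid, expressed as apparent Kb.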

[2] = target: T2, Glutamate receptor ionotropic, kainate (Rattus norvegicus) (UniProt P22756+Q01812+P42260+P42264+Q63273); test: Apparent dissociation constant of [3H]kainate from Ionotropic glutamate receptor ionotropic kainate was determined in rat cortical slice preparation; method in brief: as §1
[3] = target: T1, Glutamate NMDA receptor (Rattus norvegicus); test: Apparent dissociation constant of [3H]-glycine from N-methyl-D-aspartate glutamate receptor in rat cortical slice preparation at 100 uM; Inactive; method in brief: as §1
[4] = target: T3, Glutamate receptor ionotropic, AMPA (Rattus norvegicus) (UniProt P19491+P19492+P19493+P19490); test: Apparent dissociation constant of [3H]AMPA from quisqualate receptor of rat cortical slices; assay type: protein-complex assay; method in brief: as §1
[5] = target: T2, Glutamate receptor ionotropic, kainate (Rattus norvegicus); test: Apparent dissociation constant of [3H]kainate from ionotropic glutamate receptor kainate of rat cortical slice at 100 uM; Inactive; assay type: protein-complex assay; method in brief: as §1
[6] = target: Glutamate NMDA receptor; test: Inhibition of [3H]glycine binding to glycine site of N-methyl-D-aspartate glutamate receptor in rat cortical membranes; assay type: cell membranes, Membrane
[7] = target: T3, Glutamate receptor ionotropic, AMPA (Rattus norvegicus); test: Apparent dissociation constant of [3H]AMPA from Quisqualate receptor was determined in rat cortical slice preparation at 100 uM; Inactive; method in brief: as §1
[8] = target: Glutamate NMDA receptor; test: Inhibition of [3H]glycine binding to N-methyl-D-aspartate glutamate receptor of rat cortical membranes; assay type: cell membranes, Membrane
Method in brief: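 [3H]Glycine radioligand binding to rat cortical membranes. IC50 is the concentration inhibiting 50% of specific binding, taken from at least two experiments and given as the mean of two to four determinations (geometric mean).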

[9] = target: Glutamate receptor ionotropic, kainate; test: Inhibition of [3H]-kainic acid binding to kainate receptor of rat cortical membrane
[10] = target: Glutamate receptor ionotropic, AMPA (Rattus norvegicus, UniProt P19490+P19491+P19492+P19493); test: Inhibition of [3H]-AMPA binding to AMPA receptor of rat cortical membrane
[11] = target: Glutamate NMDA receptor; test: Inhibition of [3H]-glutamate binding to N-methyl-D-aspartate glutamate receptor of rat cortical membranes; assay type: cell membranes, Membrane
[12] = target: T1, Glutamate NMDA receptor (Rattus norvegicus); test: Apparent dissociation constant of [3H]-glycine from N-methyl-D-aspartate glutamate receptor in rat cortical slice at 30 uM; Inactive; method in brief: as §1
[13] = target: T3, Glutamate receptor ionotropic, AMPA (Rattus norvegicus); test: Apparent dissociation constant of [3H]-AMPA from Quisqualate receptor of rat cortical slice at 30 uM; Inactive; assay type: protein-complex assay; method in brief: as §1
[14] = target: T1, Glutamate NMDA receptor (Rattus norvegicus); test: Apparent dissociation constant of [3H]glycine from N-methyl-D-aspartate glutamate receptor of rat cortical slices; assay type: protein-complex assay
Method in brief: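 Antagonism of NMDA-induced depolarizations in a rat cortical slice preparation, where endogenous glycine is present at supersaturating levels. Apparent Kb was obtained from dose ratios, with a dose ratio under 2 at a stated concentration reported as ">". Kb values are means of at least three experiments.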

[15] = target: T2, Glutamate receptor ionotropic, kainate (Rattus norvegicus); test: Apparent dissociation constant for [3H]kainate from Ionotropic glutamate receptor kainate of rat cortical slices; assay type: protein-complex assay
Method in brief: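 Functional antagonism of kainate-induced depolarizations in rat cortical slices. Apparent Kb was obtained from dose ratios, with a dose ratio under 2 at a stated concentration reported as ">". Kb values are means of at least three experiments.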

Compound | -Log 1/Kb [1] | Kb [2] | IC50 [6] | other results
O=C(O)c1cc(O)c2ccc(C(F)(F)F)cc2n1 | 3.52 |  |  | 
O=C(O)c1cc(O)c2c(Br)cccc2n1 | 4.7 |  |  | 
O=C(O)c1cc(O)c2cc([N+](=O)[O-])ccc2n1 |  | 49 µM |  | Kb [3]: inactive; Kb [4]: 52 µM
CCCCc1ccc2c(O)cc(C(=O)O)nc2c1 |  |  | > 100 µM | 
O=C(O)c1cc(O)c2ccc(Br)cc2n1 | 5.1 |  | 0.85 µM | 
O=C(O)c1nc2cc(Cl)ccc2[nH]1 |  |  | 5.6 µM | 
O=c1[nH]c2cc([N+](=O)[O-])c([N+](=O)[O-])cc2[nH]c1=O [DNQX] |  |  |  | IC50 [8]: 4.5 µM
COc1ccc2c(O)cc(C(=O)O)nc2c1 |  |  | > 100 µM | 
Cc1cc2[nH]c(=O)c(=O)n(C)c2cc1C |  | 47 µM | 6.6 µM | 
CSc1ccc2c(O)cc(C(=O)O)nc2c1 | 2.67 |  |  | 
C=Cc1ccc2c(O)cc(C(=O)O)nc2c1 | 3.58 |  | > 100 µM | 
COc1nc2cc(C)c(C)cc2nc1O |  | 86 µM | > 100 µM | Kb [12]: inactive; Kb [13]: inactive
O=C(O)c1cc(O)c2c(I)cccc2n1 | 5.12 |  | 0.63 µM | 
Cc1ccc2nc(C(=O)O)cc(O)c2c1 |  | 59 µM |  | Kb [3]: inactive; Kb [4]: 66 µM
CSc1ccc2nc(C(=O)O)cc(O)c2c1 |  | 43 µM |  | Kb [4]: 56 µM
COc1nc2cc(C)c(C)cc2nc1OC |  |  | > 100 µM | 
O=C(O)c1cc(O)c2ccc(F)cc2n1 | 4.5 |  |  | 
O=C(O)c1cc(O)c2c(F)cccc2n1 | 4.39 |  |  | 
O=C(O)c1cc(O)c2ccc([N+](=O)[O-])cc2n1 | 4.11 |  |  | 
C=Cc1cccc2nc(C(=O)O)cc(O)c12 |  |  | > 100 µM | 
O=[N+]([O-])c1ccc2nc(O)c(O)nc2c1 |  | 4.6 µM | 8.3 µM | 
CCCCc1cccc2nc(C(=O)O)cc(O)c12 | 3.31 |  | > 100 µM | 
O=[N+]([O-])c1cc2nc(O)c(O)nc2cc1[N+](=O)[O-] |  |  |  | Kb [14]: 5.3 µM; Kb [15]: 1.29 µM
CC(C)c1ccc2c(O)cc(C(=O)O)nc2c1 |  |  | > 100 µM | 

Compound | -Log 1/Kb [1] | Kb [2] | IC50 [6] | other results
Cc1cc2nc(O)c(O)nc2cc1C |  | 27 µM |  | 
COc1ccc2nc(C(=O)O)cc(O)c2c1 |  | 32 µM |  | Kb [3]: inactive; Kb [4]: 87 µM
Oc1nc2ccccc2nc1O |  | > 100 µM | 38.6 µM | 
Oc1nc2cc(Cl)c(Cl)cc2nc1O [2,3-DIHYDROXY-6,7-DICHLOROQUINOXALINE] |  | 9 µM | 3.1 µM | 
Cc1cc2[nH]c(=O)c(=O)[nH]c2cc1C |  |  | 2.3 µM | 
O=C(O)c1cc(O)c2ccc(I)cc2n1 | 4.33 |  | 3.6 µM | 
O=C(O)c1cc(O)c2c([N+](=O)[O-])cc([N+](=O)[O-])cc2n1 |  |  | > 100 µM | 
Oc1nc2ccc(Cl)cc2nc1O |  | 26 µM |  | 
CCc1ccc2nc(C(=O)O)cc(O)c2c1 |  | > 100 µM |  | Kb [3]: inactive; Kb [4]: > 100 µM
O=c1[nH]c2ccc(Cl)cc2[nH]c1=O |  |  | 8.4 µM | 
Cc1ccc2c(O)cc(C(=O)O)nc2c1 | 4.47 |  | 1.8 µM | 
CCc1ccc2c(O)cc(C(=O)O)nc2c1 | 3.82 |  | > 100 µM | 
CCCc1ccc2c(O)cc(C(=O)O)nc2c1 |  |  | > 100 µM | 
O=C(O)c1cc(O)c2cc(Br)ccc2n1 |  | 30 µM |  | Kb [4]: 28 µM
O=C(O)c1cc(O)c2cc(C(F)(F)F)ccc2n1 |  | > 100 µM |  | Kb [3]: inactive; Kb [4]: > 100 µM
O=C(O)c1cc(O)c2c(C(F)(F)F)cccc2n1 | 4.46 |  |  | 
O=C(O)c1cc(O)c2cc(I)ccc2n1 |  | 37 µM |  | Kb [4]: 56 µM
O=C(O)c1cc(O)c2cc(F)ccc2n1 |  | 55 µM |  | Kb [4]: 48 µM
CCCc1cccc2nc(C(=O)O)cc(O)c12 | 3.4 |  |  | 
O=C(O)c1cc(O)c2c(C(F)(F)F)cc(C(F)(F)F)cc2n1 |  |  | > 100 µM | 
Cc1cc2c(cc1C)n(C)c(=O)c(=O)n2C |  |  | > 100 µM | 
Cc1cccc2nc(C(=O)O)cc(O)c12 | 4.68 |  | 2.1 µM | 
Oc1nc2cccc(Cl)c2nc1O |  | > 100 µM | 56.3 µM | 

Further lines, with some results ahead:

-Log 1/Kb [1] | Kb [2] | IC50 [6] | Compound | other results
 |  | > 100 µM | O=C(O)c1cc(O)c2cccc(Cl)c2n1 | Kb [5]: inactive; Kb [3]: inactive; Kb [7]: inactive
4.43 | > 100 µM | 5.2 µM | O=C(O)c1cc(O)c2c(Cl)cccc2n1 | 
 | 14 µM | 2.4 µM | O=C(O)c1cc(O)c2c(Cl)c(Cl)c(Cl)cc2n1 | 
6.4 |  | 0.032 µM | O=C(O)c1cc(O)c2c(I)cc(Cl)cc2n1 | 
5.15 | 50 µM | 0.56 µM | O=C(O)c1cc(O)c2ccc(Cl)cc2n1 [7-CHLOROKYNURENIC ACID] | IC50 [9]: > 1000 µM; IC50 [10]: 153 µM; IC50 [11]: 169 µM
5.16 |  | 0.54 µM | Cc1cc(C)c2c(O)cc(C(=O)O)nc2c1 | 
 |  | 6.8 µM | O=C(O)C(=O)Nc1cc(Cl)cc(Cl)c1 | Kb [7]: inactive
5.68 |  | 0.82 µM | Cc1cc(Br)c2c(O)cc(C(=O)O)nc2c1 | 
6 |  | 0.26 µM | CCc1cc(Cl)cc2nc(C(=O)O)cc(O)c12 | 
5.8 |  | 0.086 µM | O=C(O)c1cc(O)c2c(Br)cc(Br)cc2n1 | 
 | 22 µM | 3.4 µM | Oc1nc2cc(Cl)cc(Cl)c2nc1O | 
 |  | 49 µM | O=C(O)CNc1cc(Cl)cc(Cl)c1 | Kb [7]: inactive
5.58 |  | 1.1 µM | Cc1cc(Br)cc2nc(C(=O)O)cc(O)c12 | 
 | 89 µM |  | O=C(O)c1cc(=O)c2ccccc2[nH]1 [TRANSTORINE] | IC50 [9]: > 1000 µM; IC50 [10]: 101 µM
5 |  | 0.65 µM | O=C(O)c1cc(O)c2c(Cl)cc(I)cc2n1 | 
 | > 30 µM | 0.2 µM | O=C(O)c1cc(O)c2c(Cl)cc(Cl)cc2n1 | IC50 [9]: > 300 µM; IC50 [11]: > 100 µM
5.26 |  | 4.8 µM | CCc1cccc2nc(C(=O)O)cc(O)c12 | 
5.75 |  | 0.066 µM | CCc1cc(Br)cc2nc(C(=O)O)cc(O)c12 | 
6 |  | 0.27 µM | Cc1cc(I)c2c(O)cc(C(=O)O)nc2c1 | 
4.72 |  | 3.2 µM | CCc1cc(Br)c2c(O)cc(C(=O)O)nc2c1 | 
 |  | 100 µM | COc1cc(C(=O)O)nc2cc(Cl)cc(Cl)c12 | Kb [5]: inactive; Kb [3]: inactive; Kb [7]: inactive
 | 19 µM | > 100 µM | O=C(O)c1cc(O)c2cc(Cl)ccc2n1 | IC50 [9]: > 300 µM; IC50 [10]: 41 µM; IC50 [11]: > 300 µM
 |  | > 100 µM | Cn1c(C(=O)O)cc(=O)c2c(Cl)cc(Cl)cc21 | Kb [5]: inactive; Kb [3]: inactive; Kb [7]: inactive
5.05 |  | 1.2 µM | Cc1cc(I)cc2nc(C(=O)O)cc(O)c12 | 
4.42 |  | 4.9 µM | CCc1cc(Cl)c2c(O)cc(C(=O)O)nc2c1 | 
